Laboratory results taken from ChEMBL document CHEMBL4425103, “Diving into the Water: Inducible Binding Conformations for BRD4, TAF1(2), BRD9, and CECR2 Bromodomains” (J Med Chem, 2016).
pIC50, pKd: −log10 of the molar value.

Assays:
Protein polybromo-1 = Protein polybromo-1 (Homo sapiens, UniProt Q86U86); assay: Binding affinity to human partial length PBRM1(2) expressed in bacterial expression system by BROMOscan assay
[1] = biological target: Histone acetyltransferase p300 (Homo sapiens, UniProt Q09472); assay: Binding affinity to human partial length EP300 expressed in bacterial expression system by BROMOscan assay
[2] = biological target: SWI/SNF-related matrix-associated actin-dependent regulator of chromatin subfamily A member 4 (Homo sapiens, UniProt P51532); assay: Binding affinity to human partial length SMARCA4 expressed in bacterial expression system by BROMOscan assay
[3] = biological target: SWI/SNF-related matrix-associated actin-dependent regulator of chromatin subfamily A member 2 (Homo sapiens, UniProt P51531); assay: Binding affinity to human partial length SMARCA2 expressed in bacterial expression system by BROMOscan assay
Homo sapiens [4] = organism: Homo sapiens; assay: Selectivity index, ratio of IC50 for recombinant His-tagged CBP (unknown origin) to IC50 for recombinant His-tagged CECR2 (unknown origin)
Summary of the method: (§1)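 Protein and then probe were added, 10 min each. Anti-His-europium (0.2 nM) plus SA-APC was read after 40 min. 10-point titrations (N=2), ≥2 independent runs, 4-parameter Hill fit. Index is the ratio of the two IC50s.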

Homo sapiens [5] = organism: Homo sapiens; assay: Selectivity index, ratio of IC50 for recombinant His-tagged TAF1 isoform-1 (unknown origin) to IC50 for recombinant His-tagged CECR2 (unknown origin); summary of the method: as §1
[6] = biological target: T1, Transcription initiation factor TFIID subunit 1 (Homo sapiens, UniProt P21675); assay: Inhibition of recombinant His-tagged TAF1 isoform-1 (unknown origin) using biotinylated ligand incubated for 10 mins by TR-FRET assay
[7] = biological target: T2, Bromodomain-containing protein 9 (Homo sapiens, UniProt Q9H8M2); assay: Displacement of biotinylated JQ1 analog from recombinant His-tagged BRD9 (unknown origin) incubated for 10 mins by TR-FRET assay
T2 sequence (Q9H8M2 whole entry): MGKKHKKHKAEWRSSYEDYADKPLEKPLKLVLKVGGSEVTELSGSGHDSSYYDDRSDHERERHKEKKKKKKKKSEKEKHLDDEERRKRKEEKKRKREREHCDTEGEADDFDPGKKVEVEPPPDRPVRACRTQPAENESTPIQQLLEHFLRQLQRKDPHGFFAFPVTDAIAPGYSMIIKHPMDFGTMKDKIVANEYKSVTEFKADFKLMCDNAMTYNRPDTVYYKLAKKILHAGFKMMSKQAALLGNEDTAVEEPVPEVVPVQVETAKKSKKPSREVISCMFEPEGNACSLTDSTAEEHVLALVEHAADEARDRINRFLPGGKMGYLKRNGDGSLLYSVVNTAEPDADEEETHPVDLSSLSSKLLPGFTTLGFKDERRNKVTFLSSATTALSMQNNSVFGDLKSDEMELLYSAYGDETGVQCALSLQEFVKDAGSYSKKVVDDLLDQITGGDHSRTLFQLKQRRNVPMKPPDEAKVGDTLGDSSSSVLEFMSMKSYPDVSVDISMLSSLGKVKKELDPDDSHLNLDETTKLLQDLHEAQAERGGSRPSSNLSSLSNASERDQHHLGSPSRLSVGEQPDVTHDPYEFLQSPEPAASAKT

[8] = biological target: Bromodomain-containing protein 4 (Homo sapiens, UniProt O60885); assay: Inhibition of recombinant His-tagged BRD4 bromodomain1 (unknown origin) using biotinylated ligand incubated for 10 mins by TR-FRET assay
Homo sapiens [9] = organism: Homo sapiens; assay: Selectivity index, ratio of IC50 for recombinant His-tagged […] (unknown origin) to IC50 for recombinant His-tagged CECR2 (unknown origin); summary of the method: as §1
[10] = biological target: Chromatin remodeling regulator CECR2 (Homo sapiens, UniProt Q9BXF3); assay: Inhibition of recombinant His-tagged CECR2 (unknown origin) using biotinylated ligand incubated for 10 mins by TR-FRET assay
Homo sapiens [11] = organism: Homo sapiens; assay: Selectivity index, ratio of IC50 for recombinant His-tagged BRD4 bromodomain2 to IC50 for recombinant His-tagged CECR2 (unknown origin); summary of the method: as §1
Homo sapiens [12] = organism: Homo sapiens; assay: Selectivity index, ratio of IC50 for recombinant His-tagged BRD4 bromodomain1 to IC50 for recombinant His-tagged CECR2 (unknown origin); summary of the method: as §1
[13] = biological target: T1, Transcription initiation factor TFIID subunit 1; assay: Inhibition of recombinant His-tagged TAF1 isoform-2 (unknown origin) using biotinylated ligand incubated for 10 mins by TR-FRET assay

T1 sequence (P21675 whole entry, canonical isoform): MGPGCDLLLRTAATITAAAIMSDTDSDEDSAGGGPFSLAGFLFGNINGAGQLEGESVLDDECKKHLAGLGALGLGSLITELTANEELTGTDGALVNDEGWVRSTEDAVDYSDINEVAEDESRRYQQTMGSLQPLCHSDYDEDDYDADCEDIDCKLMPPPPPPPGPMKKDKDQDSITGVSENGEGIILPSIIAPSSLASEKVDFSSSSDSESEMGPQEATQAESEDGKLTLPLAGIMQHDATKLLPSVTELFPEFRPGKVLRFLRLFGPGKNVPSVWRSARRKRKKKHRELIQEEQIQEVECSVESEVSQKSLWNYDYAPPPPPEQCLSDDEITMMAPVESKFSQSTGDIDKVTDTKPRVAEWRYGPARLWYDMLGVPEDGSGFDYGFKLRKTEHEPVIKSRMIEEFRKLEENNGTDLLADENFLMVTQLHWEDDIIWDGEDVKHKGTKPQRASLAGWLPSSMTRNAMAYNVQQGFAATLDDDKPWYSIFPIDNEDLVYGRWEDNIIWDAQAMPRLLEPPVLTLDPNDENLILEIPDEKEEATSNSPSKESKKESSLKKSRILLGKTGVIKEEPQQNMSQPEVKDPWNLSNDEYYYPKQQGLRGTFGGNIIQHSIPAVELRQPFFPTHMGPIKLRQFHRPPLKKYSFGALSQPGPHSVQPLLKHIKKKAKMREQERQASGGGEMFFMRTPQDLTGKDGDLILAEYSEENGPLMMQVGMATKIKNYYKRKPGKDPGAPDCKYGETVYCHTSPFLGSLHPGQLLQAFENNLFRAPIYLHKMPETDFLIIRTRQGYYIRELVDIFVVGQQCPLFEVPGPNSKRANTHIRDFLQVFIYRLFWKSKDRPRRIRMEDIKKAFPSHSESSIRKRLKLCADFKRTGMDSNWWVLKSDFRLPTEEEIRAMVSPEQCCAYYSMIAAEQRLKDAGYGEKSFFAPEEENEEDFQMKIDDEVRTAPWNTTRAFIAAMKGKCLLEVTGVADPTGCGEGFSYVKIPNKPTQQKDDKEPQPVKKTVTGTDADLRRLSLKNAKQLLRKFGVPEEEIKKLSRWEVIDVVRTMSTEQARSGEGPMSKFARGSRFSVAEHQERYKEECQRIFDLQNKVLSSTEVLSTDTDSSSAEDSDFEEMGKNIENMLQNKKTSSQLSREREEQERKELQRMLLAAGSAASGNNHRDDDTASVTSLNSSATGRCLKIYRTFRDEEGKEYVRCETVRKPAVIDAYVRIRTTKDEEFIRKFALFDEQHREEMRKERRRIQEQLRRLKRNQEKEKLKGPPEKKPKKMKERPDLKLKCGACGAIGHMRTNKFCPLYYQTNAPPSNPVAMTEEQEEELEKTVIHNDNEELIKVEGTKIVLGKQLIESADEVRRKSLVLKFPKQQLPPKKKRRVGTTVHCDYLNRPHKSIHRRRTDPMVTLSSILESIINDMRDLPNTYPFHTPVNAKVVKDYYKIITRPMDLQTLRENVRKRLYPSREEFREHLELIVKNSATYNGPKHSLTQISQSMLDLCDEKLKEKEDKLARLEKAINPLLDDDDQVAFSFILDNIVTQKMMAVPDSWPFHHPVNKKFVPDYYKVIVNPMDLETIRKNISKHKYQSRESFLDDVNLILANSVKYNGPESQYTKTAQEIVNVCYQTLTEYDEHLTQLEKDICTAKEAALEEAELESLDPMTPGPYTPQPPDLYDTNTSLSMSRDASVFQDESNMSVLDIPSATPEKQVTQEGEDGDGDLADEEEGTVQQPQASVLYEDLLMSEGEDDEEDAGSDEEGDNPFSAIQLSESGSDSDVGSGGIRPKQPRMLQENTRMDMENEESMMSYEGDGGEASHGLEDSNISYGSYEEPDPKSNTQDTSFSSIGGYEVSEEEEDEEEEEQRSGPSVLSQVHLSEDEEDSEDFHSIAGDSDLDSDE
Chain of SWI/SNF-related matrix-associated actin-dependent regulator of chromatin subfamily A member 4 (P51532 whole entry): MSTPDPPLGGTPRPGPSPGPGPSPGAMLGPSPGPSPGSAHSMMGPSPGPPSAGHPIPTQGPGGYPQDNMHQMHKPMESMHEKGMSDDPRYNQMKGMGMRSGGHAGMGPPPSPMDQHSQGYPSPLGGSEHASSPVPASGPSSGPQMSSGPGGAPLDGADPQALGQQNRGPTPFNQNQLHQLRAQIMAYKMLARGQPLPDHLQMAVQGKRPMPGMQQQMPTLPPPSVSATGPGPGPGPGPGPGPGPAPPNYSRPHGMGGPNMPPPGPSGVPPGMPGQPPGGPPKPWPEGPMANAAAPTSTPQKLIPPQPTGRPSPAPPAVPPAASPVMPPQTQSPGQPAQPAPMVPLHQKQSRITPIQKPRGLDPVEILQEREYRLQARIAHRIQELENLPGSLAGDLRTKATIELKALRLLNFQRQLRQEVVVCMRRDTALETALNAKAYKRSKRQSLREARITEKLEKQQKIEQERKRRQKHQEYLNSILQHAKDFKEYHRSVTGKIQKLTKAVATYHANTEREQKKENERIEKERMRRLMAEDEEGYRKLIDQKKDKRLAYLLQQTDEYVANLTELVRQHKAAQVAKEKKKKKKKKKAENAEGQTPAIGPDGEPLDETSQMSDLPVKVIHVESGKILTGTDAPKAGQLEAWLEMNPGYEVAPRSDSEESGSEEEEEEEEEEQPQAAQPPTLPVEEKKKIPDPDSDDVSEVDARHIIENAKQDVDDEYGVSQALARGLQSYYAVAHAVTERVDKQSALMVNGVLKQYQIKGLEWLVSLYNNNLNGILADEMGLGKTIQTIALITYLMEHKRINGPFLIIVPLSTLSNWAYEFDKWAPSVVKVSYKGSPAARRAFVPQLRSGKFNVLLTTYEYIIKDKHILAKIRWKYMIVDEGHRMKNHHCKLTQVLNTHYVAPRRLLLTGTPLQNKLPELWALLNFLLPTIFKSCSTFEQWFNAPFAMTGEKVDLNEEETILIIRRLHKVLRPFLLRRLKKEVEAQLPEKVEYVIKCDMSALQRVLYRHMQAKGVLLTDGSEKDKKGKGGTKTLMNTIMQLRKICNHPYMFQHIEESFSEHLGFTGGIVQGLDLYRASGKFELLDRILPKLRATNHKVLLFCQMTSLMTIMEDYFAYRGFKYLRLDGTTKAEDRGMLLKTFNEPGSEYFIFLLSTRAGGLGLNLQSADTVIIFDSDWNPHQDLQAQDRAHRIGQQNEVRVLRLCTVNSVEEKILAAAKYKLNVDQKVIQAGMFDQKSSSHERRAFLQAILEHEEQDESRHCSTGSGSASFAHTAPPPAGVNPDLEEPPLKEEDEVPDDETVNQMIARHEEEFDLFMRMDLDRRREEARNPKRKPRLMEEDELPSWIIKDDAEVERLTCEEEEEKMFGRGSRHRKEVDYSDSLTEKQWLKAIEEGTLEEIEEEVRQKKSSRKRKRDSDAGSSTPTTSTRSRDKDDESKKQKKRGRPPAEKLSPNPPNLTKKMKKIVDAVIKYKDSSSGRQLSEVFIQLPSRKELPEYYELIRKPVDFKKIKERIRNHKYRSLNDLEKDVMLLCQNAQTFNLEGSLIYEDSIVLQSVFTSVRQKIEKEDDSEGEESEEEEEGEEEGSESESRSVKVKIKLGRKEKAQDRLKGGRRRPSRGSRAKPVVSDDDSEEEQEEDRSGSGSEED
Chain of Chromatin remodeling regulator CECR2 (Q9BXF3 whole entry): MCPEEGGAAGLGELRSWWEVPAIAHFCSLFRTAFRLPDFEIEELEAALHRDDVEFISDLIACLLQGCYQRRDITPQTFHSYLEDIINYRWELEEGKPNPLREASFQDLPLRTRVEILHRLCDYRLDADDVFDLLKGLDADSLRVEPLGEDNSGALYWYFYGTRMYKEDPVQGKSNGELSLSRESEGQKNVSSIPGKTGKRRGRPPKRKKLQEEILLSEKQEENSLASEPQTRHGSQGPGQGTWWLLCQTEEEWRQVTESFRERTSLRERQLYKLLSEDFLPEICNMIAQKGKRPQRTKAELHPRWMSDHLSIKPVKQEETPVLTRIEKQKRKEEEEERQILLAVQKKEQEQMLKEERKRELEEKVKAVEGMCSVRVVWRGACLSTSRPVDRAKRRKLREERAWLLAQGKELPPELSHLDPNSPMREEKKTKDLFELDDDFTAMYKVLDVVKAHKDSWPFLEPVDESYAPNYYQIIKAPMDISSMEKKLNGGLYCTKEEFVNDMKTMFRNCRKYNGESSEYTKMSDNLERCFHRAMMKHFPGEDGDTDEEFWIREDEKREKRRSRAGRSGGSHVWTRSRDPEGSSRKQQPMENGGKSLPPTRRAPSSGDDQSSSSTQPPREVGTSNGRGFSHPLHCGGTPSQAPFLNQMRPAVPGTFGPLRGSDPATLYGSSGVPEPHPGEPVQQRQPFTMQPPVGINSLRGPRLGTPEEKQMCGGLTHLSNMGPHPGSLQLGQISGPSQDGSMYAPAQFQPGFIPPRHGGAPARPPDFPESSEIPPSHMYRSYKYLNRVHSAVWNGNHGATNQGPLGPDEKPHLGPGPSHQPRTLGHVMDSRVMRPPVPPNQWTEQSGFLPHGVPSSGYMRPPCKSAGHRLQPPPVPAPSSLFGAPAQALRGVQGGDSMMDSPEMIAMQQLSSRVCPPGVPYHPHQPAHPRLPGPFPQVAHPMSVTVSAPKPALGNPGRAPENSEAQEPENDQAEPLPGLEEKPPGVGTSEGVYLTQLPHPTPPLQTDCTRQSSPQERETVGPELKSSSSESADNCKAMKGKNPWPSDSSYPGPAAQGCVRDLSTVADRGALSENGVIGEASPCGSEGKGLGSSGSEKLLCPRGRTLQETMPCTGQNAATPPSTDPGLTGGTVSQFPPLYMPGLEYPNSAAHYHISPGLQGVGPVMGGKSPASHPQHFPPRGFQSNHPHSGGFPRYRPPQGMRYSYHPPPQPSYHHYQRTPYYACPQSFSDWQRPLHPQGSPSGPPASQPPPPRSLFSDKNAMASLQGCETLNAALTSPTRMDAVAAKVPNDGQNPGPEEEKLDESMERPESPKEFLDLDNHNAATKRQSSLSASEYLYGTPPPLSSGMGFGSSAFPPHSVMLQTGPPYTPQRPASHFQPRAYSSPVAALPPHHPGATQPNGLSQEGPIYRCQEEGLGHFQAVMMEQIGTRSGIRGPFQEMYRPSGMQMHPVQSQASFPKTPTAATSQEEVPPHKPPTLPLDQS

CN(C)C(=O)c1cccc(-c2cn(C)c(=O)c3[nH]ccc23)c1
pKd (Protein polybromo-1): 5.12
pKd [1]: 6.57
pKd [2]: 5.05
pKd [3]: 5.17

C=CCn1cc(-c2cccc(C(=O)N(C)C)c2)c2cc[nH]c2c1=O
Ratio IC50 (Homo sapiens [4]): > 10
Ratio IC50 (Homo sapiens [5]): > 10
pIC50 [6]: < 4.70
pIC50 [7]: 6.54
pIC50 [8]: 5.20
Ratio IC50 (Homo sapiens [9]): > 10
pIC50 [10]: 6.77
Ratio IC50 (Homo sapiens [11]): > 10
Ratio IC50 (Homo sapiens [12]): > 10
pIC50 [13]: 6.11
